From ChEMBL document CHEMBL1135643, “Synthesis and biological activity of strongly fluorescent tricyclic analogues of acyclovir and ganciclovir” (2002)
In brackets after ≈: the same amount, converted by molar mass.

Experiments:
Type in all cases: functional
[1] = Minimum inhibitory concentration against Herpes simplex Virus-1 (McIntyre); settings: Human alphaherpesvirus 1
Method in brief: (§1)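 Confluent E6SM fibroblast monolayers were infected with 100 CCID50 of virus (1 CCID50 infects 50% of inoculated cultures). After 1 h adsorption, residual virus was removed and cultures were incubated with 2- to 5-fold serial dilutions of compound. Inhibition of virus-induced cytopathicity was scored once the virus-infected controls reached full CPE (day 3 post-infection).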

[2] = Minimum inhibitory concentration against Herpes simplex Virus-2(G); method in brief: as §1
[3] = Minimum cytotoxic concentration in E6SM fibroblast cells; settings: Homo sapiens, read-out: Min cytotoxic concentration
[4] = Minimum inhibitory concentration against Herpes simplex Virus-1(F); settings: Human alphaherpesvirus 1; method in brief: as §1
[5] = Minimum inhibitory concentration against Herpes simplex Virus-2(196); settings: Human alphaherpesvirus 2; method in brief: as §1
[6] = Minimum inhibitory concentration against Herpes simplex Virus-1(KOS); settings: Human alphaherpesvirus 1; method in brief: as §1
[7] = Minimum inhibitory concentration against Herpes simplex Virus-2(Lyons); settings: Human alphaherpesvirus 2; method in brief: as §1
[8] = Minimum inhibitory concentration against Herpes simplex Virus-1 (KOS) (ACV); settings: Human alphaherpesvirus 1; method in brief: as §1

Compound	MIC [1] [µM]	MIC ([2]; Human alphaherpesvirus 2) [µM]	MCC [3] [µM]	MIC [4] [µM]	MIC [5] [µM]	MIC [6] [µM]	MIC [7] [µM]	MIC [8] [µM]	MIC ([2]; Human alphaherpesvirus 1) [µM]
O=C(Oc1ccccc1)Oc1ccc(-c2cn3c(O)c4ncn(COC(CO)CO)c4nc3n2)cc1	0.781 (≈ 0.384 µg/mL)	0.417 (≈ 0.205 µg/mL)	814	0.031 (≈ 0.0152 µg/mL)	0.781 (≈ 0.384 µg/mL)	0.008 (≈ 0.00393 µg/mL)	0.156 (≈ 0.0767 µg/mL)	19 (≈ 9.34 µg/mL)	–
O=C(Nc1ccc(-c2cn3c(O)c4ncn(COCCO)c4nc3n2)cc1)Oc1ccccc1	0.834 (≈ 0.384 µg/mL)	2.5 (≈ 1.15 µg/mL)	869	0.834 (≈ 0.384 µg/mL)	1.4 (≈ 0.645 µg/mL)	1.1 (≈ 0.506 µg/mL)	1.4 (≈ 0.645 µg/mL)	174 (≈ 80.1 µg/mL)	–
CC(=O)Nc1ccc(-c2cn3c(O)c4ncn(COCCO)c4nc3n2)cc1	25 (≈ 9.56 µg/mL)	8.4 (≈ 3.21 µg/mL)	126	5 (≈ 1.91 µg/mL)	25 (≈ 9.56 µg/mL)	6.7 (≈ 2.56 µg/mL)	25 (≈ 9.56 µg/mL)	25 (≈ 9.56 µg/mL)	–
CC(C)C(=O)Oc1ccc(-c2cn3c(O)c4ncn(COCCO)c4nc3n2)cc1	0.187 (≈ 0.0769 µg/mL)	0.622 (≈ 0.256 µg/mL)	972	0.311 (≈ 0.128 µg/mL)	0.933 (≈ 0.384 µg/mL)	0.56 (≈ 0.23 µg/mL)	0.933 (≈ 0.384 µg/mL)	583 (≈ 240 µg/mL)	–
CC(C)C(=O)Nc1ccc(-c2cn3c(O)c4ncn(COCCO)c4nc3n2)cc1	4.7 (≈ 1.93 µg/mL)	4.4 (≈ 1.81 µg/mL)	975	4.7 (≈ 1.93 µg/mL)	4.7 (≈ 1.93 µg/mL)	2.8 (≈ 1.15 µg/mL)	4.7 (≈ 1.93 µg/mL)	780 (≈ 320 µg/mL)	–
OCC(CO)OCn1cnc2c(O)n3cc(-c4ccc(O)cc4)nc3nc21	0.207 (≈ 0.0769 µg/mL)	0.96 (≈ 0.356 µg/mL)	1080	0.041 (≈ 0.0152 µg/mL)	0.207 (≈ 0.0769 µg/mL)	0.041 (≈ 0.0152 µg/mL)	0.207 (≈ 0.0769 µg/mL)	69 (≈ 25.6 µg/mL)	–
CC(C)C(=O)Oc1ccc(-c2cn3c(O)c4ncn(COC(CO)CO)c4nc3n2)cc1	0.174 (≈ 0.0768 µg/mL)	0.116 (≈ 0.0512 µg/mL)	906	0.035 (≈ 0.0155 µg/mL)	0.87 (≈ 0.384 µg/mL)	0.116 (≈ 0.0512 µg/mL)	0.174 (≈ 0.0768 µg/mL)	22 (≈ 9.71 µg/mL)	–
O=C(Oc1ccccc1)Oc1ccc(-c2cn3c(O)c4ncn(COCCO)c4nc3n2)cc1	0.166 (≈ 0.0766 µg/mL)	0.83 (≈ 0.383 µg/mL)	867	0.166 (≈ 0.0766 µg/mL)	0.832 (≈ 0.384 µg/mL)	0.832 (≈ 0.384 µg/mL)	0.832 (≈ 0.384 µg/mL)	694 (≈ 320 µg/mL)	–
OCCOCn1cnc2c(O)n3cc(-c4ccc(O)cc4)nc3nc21	0.225 (≈ 0.0768 µg/mL)	0.675 (≈ 0.23 µg/mL)	703	0.225 (≈ 0.0768 µg/mL)	0.375 (≈ 0.128 µg/mL)	0.675 (≈ 0.23 µg/mL)	0.225 (≈ 0.0768 µg/mL)	234 (≈ 79.9 µg/mL)	–
CC(=O)Oc1ccc(-c2cn3c(O)c4ncn(COC(CO)CO)c4nc3n2)cc1	0.186 (≈ 0.0769 µg/mL)	97 (≈ 40.1 µg/mL)	968	0.062 (≈ 0.0256 µg/mL)	0.186 (≈ 0.0769 µg/mL)	0.049 (≈ 0.0203 µg/mL)	0.186 (≈ 0.0769 µg/mL)	23 (≈ 9.51 µg/mL)	–
NC(=O)Nc1ccc(-c2cn3c(O)c4ncn(COCCO)c4nc3n2)cc1	5 (≈ 1.92 µg/mL)	15 (≈ 5.75 µg/mL)	209	5 (≈ 1.92 µg/mL)	8.3 (≈ 3.18 µg/mL)	15 (≈ 5.75 µg/mL)	8.3 (≈ 3.18 µg/mL)	126 (≈ 48.3 µg/mL)	–
CC(=O)Oc1ccc(-c2cn3c(O)c4ncn(COCCO)c4nc3n2)cc1	0.2 (≈ 0.0767 µg/mL)	–	1040	0.2 (≈ 0.0767 µg/mL)	0.2 (≈ 0.0767 µg/mL)	0.601 (≈ 0.23 µg/mL)	0.2 (≈ 0.0767 µg/mL)	626 (≈ 240 µg/mL)	0.601 (≈ 0.23 µg/mL)
Nc1nc2c(ncn2COCCO)c(=O)[nH]1 [ACYCLOVIR]	0.341 (≈ 0.0768 µg/mL)	0.242 (≈ 0.0545 µg/mL)	1780	0.341 (≈ 0.0768 µg/mL)	1 (≈ 0.225 µg/mL)	0.341 (≈ 0.0768 µg/mL)	1 (≈ 0.225 µg/mL)	249 (≈ 56.1 µg/mL)	–
Nc1nc2c(ncn2COC(CO)CO)c(=O)[nH]1 [GANCICLOVIR]	0.04 (≈ 0.0102 µg/mL)	0.06 (≈ 0.0153 µg/mL)	392	0.045 (≈ 0.0115 µg/mL)	0.1 (≈ 0.0255 µg/mL)	0.03 (≈ 0.00766 µg/mL)	0.045 (≈ 0.0115 µg/mL)	7.5 (≈ 1.91 µg/mL)	–
